# Test results reported in ChEMBL document CHEMBL1124568, “2,4-Diamino-5-benzylpyrimidines as antibacterial agents. 13. Some alkenyl derivatives with high in vitro activity against anaerobic organisms” (J Med Chem, 1989).
# Tests used:
# Serratia marcescens = test: Antibacterial (Serratia marcescens CN2398) activity compared to trimethoprim.; assay type: functional
# Procedure, shortened: (§1)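 Each MIC is divided by the MIC of trimethoprim run alongside. Serial dilutions were normally 0.1, 0.3, 1, 3, 10, etc., and occasionally 1, 5 and 10. For E. coli the value is the average over six strains.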
# Dihydrofolate reductase [1] = biological target: T1, Dihydrofolate reductase (Rattus norvegicus, UniProt Q920D2); test: In vitro inhibition of rat liver dihydrofolate reductase.; conditions: read-out: I50
# T1 sequence (Q920D2 whole entry): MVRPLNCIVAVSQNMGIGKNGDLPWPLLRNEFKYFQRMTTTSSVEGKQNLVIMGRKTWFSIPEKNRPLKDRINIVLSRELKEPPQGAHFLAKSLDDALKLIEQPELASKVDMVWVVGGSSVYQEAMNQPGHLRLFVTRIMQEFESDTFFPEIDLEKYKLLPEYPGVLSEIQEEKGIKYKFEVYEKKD
# Clostridioides difficile = test: Ratio of antibacterial (Clostridium difficile) activities compared to that of trimethoprim and metronidazole; assay type: functional
# [2] = Antibacterial (Salmonella typhi CN512) activity compared to trimethoprim.; assay type: functional, salmonella typhosa
# Proteus vulgaris [3] = test: Antibacterial (Proteus vulgaris CN329) activity compared to trimethoprim.; assay type: functional; procedure, shortened: as §1
# [4] = system: Bacteroides thetaiotaomicron; test: Ratio of antibacterial (Bacteroides thetaiotaomicron) activities compared to that of trimethoprim and metronidazole; assay type: functional
# Dihydrofolate reductase [5] = biological target: T2, Dihydrofolate reductase (Escherichia coli, UniProt P0ABQ4); test: Antibacterial activity against Escherichia coli DHFR
# T2 sequence (P0ABQ4 whole entry): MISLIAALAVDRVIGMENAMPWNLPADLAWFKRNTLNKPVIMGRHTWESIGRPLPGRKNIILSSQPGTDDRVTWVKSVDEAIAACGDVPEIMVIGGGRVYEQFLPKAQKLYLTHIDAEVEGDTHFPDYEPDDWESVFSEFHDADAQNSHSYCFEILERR
# Procedure, shortened: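 E. coli DHFR assay with 1 nM enzyme. I50 is the inhibitor concentration that halves the standard-assay velocity. […] Apparent Ki for some inhibitors was obtained by the Henderson method.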
# Phocaeicola vulgatus = test: Ratio of antibacterial (Bacteroides vulgatus) activities compared to that of trimethoprim and metronidazole; assay type: functional
# Clostridium perfringens = test: Ratio of antibacterial (Clostridium perfringens) activities compared to that of trimethoprim and metronidazole; assay type: functional
# Staphylococcus aureus [6] = test: Antibacterial (Staphylococcus aureus CN491) activity compared to trimethoprim.; assay type: functional; procedure, shortened: as §1
# Streptococcus pyogenes [7] = test: Antibacterial ([…] CN10) activity compared to trimethoprim.; assay type: functional; procedure, shortened: as §1
# Fusobacterium nucleatum = test: Ratio of antibacterial (Fusobacterium nucleatum) activities compared to that of trimethoprim and metronidazole; assay type: functional
# Klebsiella pneumoniae [8] = test: Antibacterial (Klebsiella pneumoniae CN3632) activity compared to trimethoprim.; assay type: functional; procedure, shortened: as §1
# Shigella flexneri = test: Antibacterial (Shigella flexneri CN6007) activity compared to trimethoprim.; assay type: functional; procedure, shortened: as §1
# Pasteurella multocida = test: Antibacterial (Pasteurella multocides ATCC 6587) activity compared to trimethoprim.; assay type: functional; procedure, shortened: as §1
# Escherichia coli [9] = test: Antibacterial (Escherichia coli) activity compared to trimethoprim.; assay type: functional; procedure, shortened: as §1
# [10] = system: Mycolicibacterium smegmatis; test: Antibacterial (Mycobacterium smegmatis S3254) activity compared to trimethoprim.; assay type: functional; procedure, shortened: as §1
# Klebsiella aerogenes [11] = test: Antibacterial (Enterobacter aerogenes 2201/86) activity compared to trimethoprim.; assay type: functional; procedure, shortened: as §1
# Staphylococcus aureus [12] = test: Ratio of antibacterial (Staphylococcus aureus CN491) activities of compound and trimethoprim; assay type: functional; procedure, shortened: as §1
# Salmonella = test: Ratio of antibacterial (Salmonella typhi CN512) activities of compound and trimethoprim; assay type: functional, salmonella typhosa
# Klebsiella pneumoniae [13] = test: Ratio of antibacterial (Klebsiella pneumoniae CN3632) activities of compound and trimethoprim; assay type: functional; procedure, shortened: as §1
# Klebsiella aerogenes [14] = test: Ratio of antibacterial (Enterobacter aerogenes, 2201/86) activities of compound and trimethoprim; assay type: functional; procedure, shortened: as §1
# Shigella dysenteriae [15] = test: (§2) Ratio of antibacterial (Shigella dysentariae CN513) activities of compound and trimethoprim; assay type: functional
# [16] = biological target: Bifunctional dihydrofolate reductase-thymidylate synthase (Plasmodium berghei str. ANKA, UniProt Q27713); test: In vitro inhibition of dihydrofolate reductase of Plasmodium berghei; conditions: read-out: I50
# Dihydrofolate reductase [17] = biological target: T2, Dihydrofolate reductase; test: In vitro inhibition of dihydrofolate reductase of Escherichia coli; conditions: read-out: I50
# Procedure, shortened: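 The E. coli DHFR assay contained 1 nM enzyme, with the lower limit for I50 arbitrarily set at 2 nM. I50 was estimated from plots of % inhibition of steady-state velocity vs log inhibitor concentration.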
# Streptococcus pyogenes [18] = test: Ratio of antibacterial (Streptococcus pyogenes CN10) activities of compound and trimethoprim
# Proteus vulgaris [19] = test: Ratio of antibacterial (Proteus vulgaris CN329) activities of compound and trimethoprim; assay type: functional; procedure, shortened: as §1
# Escherichia coli [20] = test: Ratio of antibacterial (Escherichia coli CN314) activities of compound and trimethoprim; assay type: functional
# Dihydrofolate reductase [21] = biological target: Dihydrofolate reductase (Staphylococcus aureus, UniProt P0A017); test: Antibacterial activity against Staphylococcus aureus DHFR
# Procedure, shortened: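 S. aureus (strain S8862) DHFR was partially purified by ammonium sulfate fractionation and gel filtration. The assay used 0.1 M imidazole chloride pH 6.4, 12 mM mercaptoethanol, 60 µM NADPH and 45 µM dihydrofolate at 30 °C, read at 340 nm. Enzyme, NADPH and inhibitor were preincubated 2 min before dihydrofolate was added. I50 came from % inhibition vs log[inhibitor] plots of steady-state velocities.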
# Shigella dysenteriae [22] = test: as §2
# [23] = Half-life in dogs Plasma; assay type: ADME, organism-based, Canis lupus familiaris; conditions: dog
# Procedure, shortened: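 Two fasted (18 h) male beagles received 5 mg/kg […] (free base), co-dosed with 5 mg/kg trimethoprim in propylene glycol. Jugular plasma was sampled from 0.17 to 24 h. Drug was extracted, separated by TLC and read by fluorescence densitometry. t1/2 came from least-squares linear regression of the postabsorption segment of the plasma curve.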
# Chain of Bifunctional dihydrofolate reductase-thymidylate synthase (Q27713 whole entry): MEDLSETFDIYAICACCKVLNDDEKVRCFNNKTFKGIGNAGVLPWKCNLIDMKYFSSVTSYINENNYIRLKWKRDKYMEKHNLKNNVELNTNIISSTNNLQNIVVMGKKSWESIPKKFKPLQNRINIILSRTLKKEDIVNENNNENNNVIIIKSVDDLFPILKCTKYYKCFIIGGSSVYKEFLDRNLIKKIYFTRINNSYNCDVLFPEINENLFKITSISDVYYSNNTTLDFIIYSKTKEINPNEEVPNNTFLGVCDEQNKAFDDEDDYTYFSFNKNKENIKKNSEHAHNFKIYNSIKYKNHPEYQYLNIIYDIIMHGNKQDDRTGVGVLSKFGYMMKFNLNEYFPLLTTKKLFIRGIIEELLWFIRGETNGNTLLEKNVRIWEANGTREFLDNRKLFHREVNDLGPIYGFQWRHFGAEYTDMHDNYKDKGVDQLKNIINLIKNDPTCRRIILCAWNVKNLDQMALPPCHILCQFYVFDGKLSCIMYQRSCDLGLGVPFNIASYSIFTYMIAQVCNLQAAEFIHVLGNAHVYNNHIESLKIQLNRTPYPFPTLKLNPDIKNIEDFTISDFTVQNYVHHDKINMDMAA
# Chain of Dihydrofolate reductase (Staphylococcus aureus, UniProt P0A017) (P0A017 whole entry): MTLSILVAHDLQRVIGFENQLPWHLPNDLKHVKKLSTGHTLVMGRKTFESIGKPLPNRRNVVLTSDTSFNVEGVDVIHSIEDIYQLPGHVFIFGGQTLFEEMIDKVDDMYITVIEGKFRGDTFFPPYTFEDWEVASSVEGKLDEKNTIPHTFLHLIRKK
SMILES,IC50 (Dihydrofolate reductase [1]) [nM],MIC (Clostridioides difficile) [µg/mL],MIC [2] [µg/mL],MIC (Proteus vulgaris [3]) [µg/mL],MIC [4] [µg/mL],MIC (Phocaeicola vulgatus) [µg/mL],MIC (Clostridium perfringens) [µg/mL],MIC (Staphylococcus aureus [6]) [µg/mL],MIC (Streptococcus pyogenes [7]) [µg/mL],MIC (Fusobacterium nucleatum) [µg/mL],MIC (Staphylococcus aureus [12]) [µg/mL],MIC (Salmonella) [µg/mL],MIC (Klebsiella pneumoniae [13]) [µg/mL],MIC (Klebsiella aerogenes [14]) [µg/mL],MIC (Shigella dysenteriae [15]) [µg/mL],IC50 [16] [nM],IC50 (Dihydrofolate reductase [17]) [nM],MIC (Streptococcus pyogenes [18]) [µg/mL],MIC (Proteus vulgaris [19]) [µg/mL],MIC (Escherichia coli [20]) [µg/mL],further results
C=CCc1cc(Cc2cnc(N)nc2N)cc(CCC)c1OC,15000,25,100,> 50,0.1,0.2,12.5,1,2,0.8,,,,,,,,,,,MIC (Serratia marcescens): > 10 µg/mL; Ki (Dihydrofolate reductase [5]): 1.6 nM; MIC (Klebsiella pneumoniae [8]): 100 µg/mL; MIC (Shigella flexneri): 100 µg/mL; MIC (Pasteurella multocida): 10 µg/mL; MIC (Escherichia coli [9]): 38 µg/mL; MIC [10]: 0.5 µg/mL; MIC (Klebsiella aerogenes [11]): 100 µg/mL
CCCc1cc(Cc2cnc(N)nc2N)cc2c1OC(C)(C)C2,9900,,,,,,,,,,3,300,100,100,300,240,280,3,100,100,
CCCc1cc(Cc2cnc(N)nc2N)cc2c1OC(C)C2C (stereo unspecified),2040,,,,,,,,,,1,100,100,30,100,12,13,1,100,30,
CCCc1cc(Cc2cnc(N)nc2N)cc2c1OC(C)C2 (stereo unspecified),6250,,,,,,,,,,1,100,100,100,30,93,21,1,30,30,
CCCc1cc(Cc2cnc(N)nc2N)cc(CCC)c1O,,,,,,,,,,,,,,,,,,,,,Ki (Dihydrofolate reductase [5]): 1.7 nM
C=CCc1cc(Cc2cnc(N)nc2N)cc(CC=C)c1OC,18000,> 25,100,100,0.2,0.2,25,5,1,0.8,,,,,,,,,,,MIC (Serratia marcescens): > 10 µg/mL; Ki (Dihydrofolate reductase [21]): 2.1 nM; MIC (Klebsiella pneumoniae [8]): > 10 µg/mL; MIC (Shigella flexneri): 100 µg/mL; MIC (Pasteurella multocida): 20 µg/mL; MIC (Escherichia coli [9]): 72 µg/mL; MIC [10]: 10 µg/mL; MIC (Klebsiella aerogenes [11]): 100 µg/mL
CCc1cc(Cc2cnc(N)nc2N)cc2c1OC(C)C2 (stereo unspecified),11000,,,,,,,,,,1,30,30,30,30,100,19,1,30,30,
COc1cc(Cc2cnc(N)nc2N)cc(OC)c1OC [TRIMETHOPRIM],,> 25,1,1,12.5,6.2,> 25,1,1,0.8,,,,,,,,,,,MIC (Shigella dysenteriae [22]): 1 µg/mL; half-life [23]: 3.44 h; MIC (Klebsiella pneumoniae [8]): 1 µg/mL; MIC (Pasteurella multocida): 1 µg/mL; MIC (Escherichia coli [9]): 1 µg/mL; MIC (Klebsiella aerogenes [11]): 1 µg/mL
